# PG9 Ab binder – small molecules binding HIV-1 gp120 antibody PG9; TR-FRET gp120-PG9 antibody binding; inhibition, % at 6.7 µM; 0.43% of 360,000 active; in the data active means inhibition above about 8.5%
# Rev-erbA mod – modulators of human Rev-erb alpha DNA binding; Rev-erbα–FITC-DNA binding, fluorescence polarization, 90 min; 0.79% of 370,000 active; activity, % at 10 µM;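 active means activity above about 14%, limit read from the data; passing the limit was not always enough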;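 further: 0% = DMSO wells with 35 nM protein and 100% = DMSO wells with 750 nM protein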
# Target sequence (P20393 whole entry, looked up): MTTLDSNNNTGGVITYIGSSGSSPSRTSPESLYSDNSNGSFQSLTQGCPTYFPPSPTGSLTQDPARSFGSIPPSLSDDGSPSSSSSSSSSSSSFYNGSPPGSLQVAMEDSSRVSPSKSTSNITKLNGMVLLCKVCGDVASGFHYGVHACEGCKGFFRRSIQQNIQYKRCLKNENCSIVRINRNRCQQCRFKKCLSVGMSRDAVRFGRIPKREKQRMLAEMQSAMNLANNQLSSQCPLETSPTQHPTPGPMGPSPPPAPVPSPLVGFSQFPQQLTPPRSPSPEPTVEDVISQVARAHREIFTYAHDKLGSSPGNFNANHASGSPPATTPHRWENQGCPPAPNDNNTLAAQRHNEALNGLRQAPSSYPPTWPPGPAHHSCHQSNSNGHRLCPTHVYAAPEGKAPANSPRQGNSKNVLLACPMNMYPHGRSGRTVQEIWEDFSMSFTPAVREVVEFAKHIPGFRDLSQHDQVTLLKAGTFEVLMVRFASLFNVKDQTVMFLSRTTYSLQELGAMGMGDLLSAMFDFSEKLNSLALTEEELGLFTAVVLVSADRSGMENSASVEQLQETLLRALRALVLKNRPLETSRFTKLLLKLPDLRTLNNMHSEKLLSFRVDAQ
# NR2E3 ag-1 – activates human photoreceptor nuclear receptor NR2E3; Q9Y5X4; GST-NR2E3/biotin-RetCOR TR-FRET, 1536-well; inhibition of corepressor binding, % at 4.78 µM; 0.12% of 320,000 active;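 active means percent inhibition above the cutoff of mean plus 3 SD of all tested compounds, set per screening campaign, cut at about 20% in these data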;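 further: 0% = DMSO wells and 100% = biotin wells as full block of FRET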
#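 Material: NR2E3–RetCOR corepressor complex | Quantity: 1.35 nM GST-tagged NR2E3 final | Schedule: 5 h at 4 °C | Replication: Singlicate compound wells | Reagent: RetCOR corepressor, biotinylated, 7 nM | Controls: Biotin wells as high control, 0.6% DMSO wells as low control | Signal: TR-FRET, Eu(K)-anti-GST donor, streptavidin-D2 acceptor, ex 340, em 617/671 nm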
# rCAG binder-1 – molecules binding r(CAG) RNA repeats. inhibition, % at 3 µM. r(CAG) RNA repeat, TO-PRO-1 dye displacement fluorescence. 1.3% of 370,000 active;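 active means inhibition above the plate cutoff, the mean of all test compounds on that plate plus 3 SD, cut at about 35% in these data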;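 further: 0% = DMSO alone and 100% = 100 µM mitoxantrone as full dye displacement; higher means more dye released from RNA so lower well fluorescence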
# NR2E3 ag-2 – agonists of human NR2E3 nuclear receptor; CHO-S Gal4-NCOR/VP16-NR2E3 two-hybrid, luciferase; inhibition of corepressor binding, % at 3.98 µM; 0.35% of 360,000 active;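 active means inhibition above the mean of all tested compounds plus 3 SD, cut at about 70% in these data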;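 further: 0% = DMSO with NR2E3 transfected cells and 100% = cells lacking NR2E3 construct; higher means lower luciferase signal from less NR2E3 corepressor binding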
# rCAG binder conf – r(CAG) RNA repeat binding, confirmation; shares compounds with rCAG binder-1; 70% of 4,300 active; inhibition, % at 3 µM; TO-PRO-1 dye displacement fluorescence; AID 652065;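 active means inhibition above a per-plate cutoff, the mean inhibition of sample wells plus 3 SD, cut at about 35% in these data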;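 further: loss of TO-PRO-1 fluorescence as compound displaces dye from 1x1 AA loop RNA; 0% = DMSO only wells and 100% = 100 µM mitoxantrone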
# dCAG dye counter – disrupts DNA CAG TO-PRO-1 complex, flagging rCAG hits; shares compounds with rCAG binder-1; d(CAG) DNA oligo TO-PRO-1 dye displacement, fluorescence; inhibition, % at 3 µM; 94% of 4,300 active; AID 652068;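 active means inhibition above its plate's cutoff, the mean test-well inhibition plus 3 SD, cut at about 4.8% in these data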;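 further: 0% = DNA dye mix with DMSO and 100% = 100 µM mitoxantrone; hits displace the dye from DNA and so lower well fluorescence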
# dCAG dye DR – counter-screen for rCAG binders: inhibitors of DNA CAG TO-PRO-1 complex; DNA CAG/GTC duplex TO-PRO-1 dye displacement fluorescence; IC50, µM; 20% of 250 active; shares compounds with rCAG binder-1; in the data active means IC50 below about 10 µM
# dCAG TOPRO ctr – inhibits DNA CAG/GTC TO-PRO-1 complex, rCAG binder counter-screen; IC50, µM; 80% of 30 active; shares compounds with rCAG binder-1; d(CAG) DNA duplex TO-PRO-1 dye displacement, fluorescence
# rCAG binder-2 – r(CAG) repeat RNA binding, TO-PRO-1 displacement | IC50, µM | shares compounds with rCAG binder-1 | r(CAG) RNA TO-PRO-1 dye displacement, fluorescence | 100% of 30 active | AID 720651
# Active calls of the source: *; i = inactive; / = no result given. Shown are actives, neighbours in structure and some others; about 2.6% of the full set was active somewhere. Unless noted, how the calls were made is not given here.
SMILES,PG9 Ab binder,Rev-erbA mod,NR2E3 ag-1,rCAG binder-1,NR2E3 ag-2,rCAG binder conf,dCAG dye counter,others
CCc1cc2c(nc1CC)CCCN2C,0,-3,/,2,/,/,/,
Cc1c(N/N=C(\C#N)C(=O)c2ccc(Cl)cc2)c(=O)n(-c2ccccc2)n1C,1,12,1,37*,17,32,10*,
CN(C)CCNc1ccc2nnn3c4ccc(O)cc4c(=O)c1c23,-2,-39,/,13,-30,/,/,
COc1ccc(C(=O)Nc2ccccc2C(=O)Nc2ccccc2C(=O)O)cc1,-1,-2,1,78*,-135,77*,40*,
CCOC(=O)c1c(C)[nH]c(C(=O)OCC(=O)c2ccccc2)c1C,-2,-2,2,-4,-136,/,/,
COc1cc(/C=C2/C(=O)NN(c3ccc(Cl)cc3)C2=O)cc(OC)c1O,-12,-1,-2,37*,-48,13,4.5*,
O=S(=O)(Nc1nc2ccccc2nc1N1CCN(c2ccccn2)CC1)c1ccc(Cl)cc1,-1,3,/,54*,20,64*,31*,
CN1/C(=C\C(=S)NC(=O)c2ccccc2Cl)C(C)(C)c2ccccc21,0,7,0,2,-2,/,/,
CCCCCCCCCCCC(=O)NC(Cc1ccc(OC)c([N+](=O)[O-])c1)C(=O)O (stereo not given),-1,0,4,44*,-12,43*,9.2*,
CCN(CC)c1ccc(C(=O)NNC(=O)C2CCN(c3ncnc4sc(C)c(C)c34)CC2)cc1,-1,-6,/,6,-3,/,/,
CC(=O)c1cccc(OCc2cc(C(=O)N(C)Cc3nccs3)no2)c1,1,6,/,2,-76,/,/,
COc1ccc(NC(=O)NNC(=O)COc2ccc3ccccc3c2)cc1OC,0,2,0,2,-41,/,/,
O=C1CCCN1c1ccc(S(=O)(=O)Nc2cccnc2)cc1,-1,3,3,1,-7,/,/,
O=[N+]([O-])c1cc(-c2nnc(N3CCOCC3)c3ccccc23)ccc1N1CCOCC1,0,2,2,90*,-4,1,2,
Cc1cc(C)cc(OCC(=O)Nc2cccc(C(=O)O)c2)c1,-3,-4,2,5,-10,/,/,
O=C(O)c1cc(-c2ccc(Cl)c(Cl)c2)n(-c2ccccc2)n1,-1,-6,3,41*,2,12,0,
O=C(CSc1nc(O)cc(=O)n1-c1ccccc1)Nc1ccc2c3c(cccc13)CC2,-4,-5,5,45*,-3,30,12*,
O=C(O)C(Cc1ccccc1)N1C(=O)/C(=C/c2cccs2)SC1=S (stereo not given),-4,-3,/,67*,-16,49*,18*,
C[C@@H]1CN([C@H](C)CO)C(=O)CCCn2nncc2CO[C@@H]1CN(C)S(=O)(=O)c1ccccc1,-2,-7,/,0,-22,/,/,
O=C(CNC(=O)c1ccccc1Br)Nc1cccc(S(=O)(=O)Nc2ccccc2Cl)c1,0,-1,/,26,-10,/,/,
Cc1ccc(Cc2c(-c3ccccc3)nc3c(Cl)cc(C(F)(F)F)cn23)cc1,-2,4,/,11,12,/,/,
CC(C)CSC1=NSC2=NC(=O)/C(=C\c3cccs3)C(=N)N12,-2,-8,5,72*,-68,57*,21*,dCAG dye DR=i;dCAG TOPRO ctr=4.3*;rCAG binder-2=1.7*
CN1CCN(C(=O)c2ccc(-c3cnn(C)c3)c3ccoc23)CC1,/,/,/,/,-3,/,/,
CCc1ccccc1NC(=O)CSc1nc2cc(C(=O)NCC3CCCO3)ccc2c(=O)n1CC1CCCO1 (stereo not given),-1,2,/,5,-15,/,/,
CCN(CC)C(=O)Cc1c(OC)ccc2cc(Br)ccc12,3,3,4,-5,-9,/,/,
SMILES,PG9 Ab binder,Rev-erbA mod,NR2E3 ag-1,rCAG binder-1,NR2E3 ag-2,rCAG binder conf,dCAG dye counter,others
CCOc1cc(/C=C\c2nc(O)c([N+](=O)[O-])c(=O)[nH]2)ccc1OC(C)CC (stereo not given),-4,-4,-1,45*,-31,46*,9.5*,dCAG dye DR=>30
COCCN1C(=O)CSCC1(C)C(=O)Nc1ccc2c(c1)OCCO2 (stereo not given),0,-3,/,3,/,/,/,
Cc1ccc(C)c(NC(=O)CSc2ncnc3nc[nH]c23)c1,-1,-4,-5,1,17,/,/,
O=C(O)c1ccccc1C(=O)Nc1ccccc1NC(=O)c1ccccc1C(=O)O,-1,6,-4,7,-160,/,/,
Cc1nc(SCC(=O)c2ccccc2)[nH]c(=O)c1Oc1ccc(Cl)cc1,1,-6,3,41*,-2,35*,8.5*,
CCOC(=O)C1CSCCS(=O)(=O)N1Cc1ccccc1C (stereo not given),-1,3,/,-1,/,/,/,
N#CCSc1n[nH]c2nc3c(c(=O)n12)C1(CCCC1)Cc1ccccc1-3,0,6,3,50*,2,55*,18*,dCAG dye DR=i
O=C(CN1C(=O)/C(=C2/SC(=S)N(CCS(=O)(=O)O)C2=O)c2ccccc21)Nc1cccc(C(F)(F)F)c1,-2,3,/,91*,9,94*,78*,
Cc1ccc(-n2c(SCC(=O)NNC(=S)Nc3ccccc3)nc3ccccc3c2=O)cc1,2,0,3,55*,-19,42*,18*,
COc1c(/C=C2\SC(=Nc3ccccc3Cl)NC2=O)cccc1[N+](=O)[O-],-2,0,6,37*,-13,71*,29*,dCAG dye DR=i
COc1ccc(S(=O)(=O)NC(=O)C2(C)CCN2C(=O)Cc2cc(C)cc(C)c2)cc1 (stereo not given),2,-4,/,11,1,/,/,
COc1ccc(C(=O)CSc2nnc(-c3ccco3)c(-c3ccco3)n2)cc1,-3,-12,/,51*,-15,49*,22*,
O=[N+]([O-])c1ccc(S(=O)(=O)Nc2nc(-c3ccccc3)cs2)cc1,0,2,3,66*,24,41*,11*,
Cc1ccccc1Cn1cc(COC(=O)NCCc2ccccc2)nn1,/,-6,/,0,/,/,/,
O=C(O)c1ccc(N2C(=O)CC(SC(=NCc3ccc4c(c3)OCO4)Nc3ccc(F)cc3)C2=O)cc1 (stereo not given),-2,-2,-2,77*,-9,73*,33*,dCAG dye DR=>30

# Screens deposited in PubChem by several laboratories.
